Legend:
[1] = biological target: Calcium/calmodulin-dependent protein kinase type II subunit delta (Homo sapiens) (UniProt Q13557); experiment: Inhibition of CaMK2d Lys2 labeling site in human Huh-7 cell lysate at 1 uM by KiNativ Profiling analysis relative to control; format: subcellular
[2] = biological target: T1, PAN2-PAN3 deadenylation complex subunit PAN3 (Homo sapiens) (UniProt Q58A45); experiment: Inhibition of PAN3 Protein Kinase Domain labeling site in human Huh-7 cell lysate at 1 uM by KiNativ Profiling analysis relative to control; format: subcellular
T1 sequence (whole entry): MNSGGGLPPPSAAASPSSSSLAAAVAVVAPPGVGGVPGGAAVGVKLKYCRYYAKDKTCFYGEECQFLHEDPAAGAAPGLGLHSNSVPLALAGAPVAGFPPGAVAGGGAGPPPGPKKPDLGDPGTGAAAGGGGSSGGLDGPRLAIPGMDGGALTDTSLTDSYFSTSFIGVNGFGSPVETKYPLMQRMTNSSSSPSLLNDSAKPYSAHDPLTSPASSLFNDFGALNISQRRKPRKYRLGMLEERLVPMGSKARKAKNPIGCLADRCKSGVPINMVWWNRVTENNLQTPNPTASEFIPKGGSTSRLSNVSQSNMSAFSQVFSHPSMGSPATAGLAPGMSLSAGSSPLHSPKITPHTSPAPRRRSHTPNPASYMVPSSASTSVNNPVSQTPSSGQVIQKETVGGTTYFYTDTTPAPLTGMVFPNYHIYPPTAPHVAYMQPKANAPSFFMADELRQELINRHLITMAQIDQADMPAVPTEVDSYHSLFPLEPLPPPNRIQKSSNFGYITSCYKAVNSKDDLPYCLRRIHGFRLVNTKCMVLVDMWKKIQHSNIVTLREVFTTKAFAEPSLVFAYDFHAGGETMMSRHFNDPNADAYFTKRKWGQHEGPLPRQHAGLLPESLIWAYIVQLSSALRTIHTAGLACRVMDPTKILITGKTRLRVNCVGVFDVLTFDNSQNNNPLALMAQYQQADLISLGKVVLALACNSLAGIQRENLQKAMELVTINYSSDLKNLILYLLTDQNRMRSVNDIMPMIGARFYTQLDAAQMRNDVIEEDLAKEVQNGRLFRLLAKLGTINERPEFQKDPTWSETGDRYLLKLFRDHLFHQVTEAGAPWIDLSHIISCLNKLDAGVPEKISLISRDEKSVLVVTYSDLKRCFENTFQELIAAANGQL

[3] = biological target: Cyclin-dependent kinase 5 (Homo sapiens) (UniProt Q00535); experiment: Inhibition of CDK5 K2 labeling site harbouring DLKPQNLLINR in human Huh-7 cells at 10 uM by KiNativ Profiling analysis relative to control; format: cell-based
Chain of Cyclin-dependent kinase 5 (Homo sapiens) (Q00535 whole entry, looked up): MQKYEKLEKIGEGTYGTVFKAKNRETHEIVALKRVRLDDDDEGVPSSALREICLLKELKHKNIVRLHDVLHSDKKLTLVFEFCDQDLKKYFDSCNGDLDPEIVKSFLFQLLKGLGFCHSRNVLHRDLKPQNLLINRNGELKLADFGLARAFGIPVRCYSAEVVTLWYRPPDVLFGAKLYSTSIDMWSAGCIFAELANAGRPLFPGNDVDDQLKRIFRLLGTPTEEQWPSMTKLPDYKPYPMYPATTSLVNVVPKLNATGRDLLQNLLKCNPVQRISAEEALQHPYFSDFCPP

[4] = biological target: Mitogen-activated protein kinase kinase kinase 4 (Homo sapiens) (UniProt Q9Y6R4); experiment: Inhibition of MAP3K4 K2 labeling site in human Huh-7 cells at 10 uM by KiNativ Profiling analysis relative to control; format: cell-based
[5] = biological target: T2, Serine/threonine-protein kinase greatwall (Homo sapiens) (UniProt Q96GX5); experiment: Inhibition of MASTL ATP labeling site in human Huh-7 cells at 1 uM by KiNativ Profiling analysis relative to control; format: cell-based
T2 sequence (whole entry): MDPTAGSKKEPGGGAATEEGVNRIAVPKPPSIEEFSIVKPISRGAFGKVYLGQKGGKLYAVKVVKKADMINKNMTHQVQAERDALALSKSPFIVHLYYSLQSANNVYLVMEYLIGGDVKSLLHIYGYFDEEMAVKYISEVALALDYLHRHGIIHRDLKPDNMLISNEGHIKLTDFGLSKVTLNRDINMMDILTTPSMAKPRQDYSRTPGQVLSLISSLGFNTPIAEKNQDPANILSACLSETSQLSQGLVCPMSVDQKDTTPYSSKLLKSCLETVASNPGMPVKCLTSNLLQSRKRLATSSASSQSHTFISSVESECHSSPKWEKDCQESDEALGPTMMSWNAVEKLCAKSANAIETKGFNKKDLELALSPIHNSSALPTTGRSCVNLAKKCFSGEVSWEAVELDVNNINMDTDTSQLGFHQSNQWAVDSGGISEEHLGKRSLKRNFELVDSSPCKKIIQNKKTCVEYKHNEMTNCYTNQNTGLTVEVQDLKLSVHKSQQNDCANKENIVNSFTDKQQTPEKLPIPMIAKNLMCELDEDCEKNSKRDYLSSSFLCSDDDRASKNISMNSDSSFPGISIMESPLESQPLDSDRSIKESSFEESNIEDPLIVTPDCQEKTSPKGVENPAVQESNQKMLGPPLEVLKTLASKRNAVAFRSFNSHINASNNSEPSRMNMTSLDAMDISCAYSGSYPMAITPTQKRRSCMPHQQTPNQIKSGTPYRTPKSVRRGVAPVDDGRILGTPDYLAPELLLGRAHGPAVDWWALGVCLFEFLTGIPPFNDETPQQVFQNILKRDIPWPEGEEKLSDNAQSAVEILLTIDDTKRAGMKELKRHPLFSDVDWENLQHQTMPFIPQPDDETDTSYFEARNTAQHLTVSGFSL

[6] = biological target: Microtubule-associated serine/threonine-protein kinase 1 (Homo sapiens) (UniProt Q9Y2H9); experiment: Inhibition of MAST1 Lys2 labeling site in human A-375 cells at 5 uM by KiNativ Profiling analysis relative to control
Chain of Microtubule-associated serine/threonine-protein kinase 1 (Homo sapiens) (Q9Y2H9 whole entry, looked up): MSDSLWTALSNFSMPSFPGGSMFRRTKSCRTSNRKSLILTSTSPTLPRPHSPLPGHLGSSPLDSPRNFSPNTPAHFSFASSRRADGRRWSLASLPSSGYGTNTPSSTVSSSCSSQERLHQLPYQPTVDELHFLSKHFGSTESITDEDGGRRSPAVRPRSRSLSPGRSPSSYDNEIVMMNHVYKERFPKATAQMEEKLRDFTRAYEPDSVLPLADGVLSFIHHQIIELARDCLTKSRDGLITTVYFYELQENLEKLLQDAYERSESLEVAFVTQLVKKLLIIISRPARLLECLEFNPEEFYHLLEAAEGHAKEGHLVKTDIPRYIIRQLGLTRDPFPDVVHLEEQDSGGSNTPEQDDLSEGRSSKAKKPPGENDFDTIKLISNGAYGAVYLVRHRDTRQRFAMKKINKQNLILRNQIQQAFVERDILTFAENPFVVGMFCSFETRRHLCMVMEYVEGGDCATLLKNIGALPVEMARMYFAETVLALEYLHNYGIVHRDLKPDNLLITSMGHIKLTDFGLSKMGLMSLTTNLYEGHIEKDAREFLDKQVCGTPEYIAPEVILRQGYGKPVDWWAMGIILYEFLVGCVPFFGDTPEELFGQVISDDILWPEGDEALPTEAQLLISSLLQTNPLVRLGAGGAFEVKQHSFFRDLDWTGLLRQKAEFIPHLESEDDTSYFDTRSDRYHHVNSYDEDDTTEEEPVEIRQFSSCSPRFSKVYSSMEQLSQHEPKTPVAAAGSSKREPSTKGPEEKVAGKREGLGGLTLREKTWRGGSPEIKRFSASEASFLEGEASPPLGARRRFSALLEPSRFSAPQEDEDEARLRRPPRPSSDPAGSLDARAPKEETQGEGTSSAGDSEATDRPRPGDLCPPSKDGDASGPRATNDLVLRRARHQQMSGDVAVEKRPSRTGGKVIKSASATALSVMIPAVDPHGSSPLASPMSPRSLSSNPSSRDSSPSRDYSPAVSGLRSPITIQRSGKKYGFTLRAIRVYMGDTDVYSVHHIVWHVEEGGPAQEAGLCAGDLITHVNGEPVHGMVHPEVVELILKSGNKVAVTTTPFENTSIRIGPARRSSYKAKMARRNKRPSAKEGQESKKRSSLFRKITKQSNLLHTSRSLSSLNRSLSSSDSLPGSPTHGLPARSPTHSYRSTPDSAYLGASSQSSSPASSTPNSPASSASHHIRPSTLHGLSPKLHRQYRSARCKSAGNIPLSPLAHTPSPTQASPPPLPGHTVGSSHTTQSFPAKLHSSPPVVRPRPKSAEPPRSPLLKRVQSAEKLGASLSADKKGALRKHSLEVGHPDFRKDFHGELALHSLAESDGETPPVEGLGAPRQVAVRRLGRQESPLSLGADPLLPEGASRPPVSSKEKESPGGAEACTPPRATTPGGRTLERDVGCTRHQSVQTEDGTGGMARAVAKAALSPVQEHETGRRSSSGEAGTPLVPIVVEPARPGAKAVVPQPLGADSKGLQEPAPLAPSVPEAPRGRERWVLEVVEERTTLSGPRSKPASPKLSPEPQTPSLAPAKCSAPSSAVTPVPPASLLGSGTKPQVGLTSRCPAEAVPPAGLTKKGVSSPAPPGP

[7] = biological target: Serine/threonine-protein kinase 16 (Homo sapiens) (UniProt O75716); experiment: Inhibition of MPSK1 Lys2 labeling site in human A-375 cells at 5 uM by KiNativ Profiling analysis relative to control; format: cell-based
Chain of Serine/threonine-protein kinase 16 (Homo sapiens) (O75716 whole entry): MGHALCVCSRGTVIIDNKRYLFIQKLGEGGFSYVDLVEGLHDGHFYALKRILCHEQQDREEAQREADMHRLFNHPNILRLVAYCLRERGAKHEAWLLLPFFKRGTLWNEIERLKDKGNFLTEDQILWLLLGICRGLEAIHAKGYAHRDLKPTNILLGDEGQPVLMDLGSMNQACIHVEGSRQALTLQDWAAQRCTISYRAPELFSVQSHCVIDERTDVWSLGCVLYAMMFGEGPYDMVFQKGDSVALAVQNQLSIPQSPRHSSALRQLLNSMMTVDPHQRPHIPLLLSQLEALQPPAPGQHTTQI

[8] = biological target: 5'-AMP-activated protein kinase catalytic subunit alpha-1 (Homo sapiens) (UniProt Q13131); experiment: Inhibition of AMPKa1 Lys2 labeling site in human A-375 cells at 0.5 uM by KiNativ Profiling analysis relative to control; format: cell-based
Chain of 5'-AMP-activated protein kinase catalytic subunit alpha-1 (Homo sapiens) (Q13131 whole entry, looked up): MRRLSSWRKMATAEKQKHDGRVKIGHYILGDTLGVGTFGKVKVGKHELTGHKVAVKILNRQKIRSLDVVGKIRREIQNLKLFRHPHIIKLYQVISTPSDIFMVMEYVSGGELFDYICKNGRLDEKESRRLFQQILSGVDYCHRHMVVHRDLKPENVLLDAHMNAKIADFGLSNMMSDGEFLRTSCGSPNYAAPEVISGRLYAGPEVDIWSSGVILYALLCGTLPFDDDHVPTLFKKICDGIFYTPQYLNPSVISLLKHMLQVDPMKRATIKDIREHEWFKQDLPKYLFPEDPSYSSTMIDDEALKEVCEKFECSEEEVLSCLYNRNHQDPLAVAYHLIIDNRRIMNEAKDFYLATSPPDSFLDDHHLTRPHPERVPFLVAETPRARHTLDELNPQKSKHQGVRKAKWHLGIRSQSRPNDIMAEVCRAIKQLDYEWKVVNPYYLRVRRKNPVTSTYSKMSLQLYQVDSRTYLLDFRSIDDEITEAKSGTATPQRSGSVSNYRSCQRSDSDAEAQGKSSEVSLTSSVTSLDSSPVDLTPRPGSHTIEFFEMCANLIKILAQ
Outline: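 Intact A375 melanoma cells were treated with compound at 5 or 0.5 μM, then lysed. Lysate kinases were labeled with a lysine-reactive ATP or ADP-biotin probe (KiNativ). Inhibition is read as protection of each kinase labeling site from probe labeling.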

[9] = biological target: Tyrosine-protein kinase Yes (Homo sapiens) (UniProt P07947); experiment: Inhibition of YES ACT labeling site in human A-375 cells at 0.05 uM by KiNativ Profiling analysis relative to control; format: cell-based
Chain of Tyrosine-protein kinase Yes (Homo sapiens) (P07947 2-543 limits assumed): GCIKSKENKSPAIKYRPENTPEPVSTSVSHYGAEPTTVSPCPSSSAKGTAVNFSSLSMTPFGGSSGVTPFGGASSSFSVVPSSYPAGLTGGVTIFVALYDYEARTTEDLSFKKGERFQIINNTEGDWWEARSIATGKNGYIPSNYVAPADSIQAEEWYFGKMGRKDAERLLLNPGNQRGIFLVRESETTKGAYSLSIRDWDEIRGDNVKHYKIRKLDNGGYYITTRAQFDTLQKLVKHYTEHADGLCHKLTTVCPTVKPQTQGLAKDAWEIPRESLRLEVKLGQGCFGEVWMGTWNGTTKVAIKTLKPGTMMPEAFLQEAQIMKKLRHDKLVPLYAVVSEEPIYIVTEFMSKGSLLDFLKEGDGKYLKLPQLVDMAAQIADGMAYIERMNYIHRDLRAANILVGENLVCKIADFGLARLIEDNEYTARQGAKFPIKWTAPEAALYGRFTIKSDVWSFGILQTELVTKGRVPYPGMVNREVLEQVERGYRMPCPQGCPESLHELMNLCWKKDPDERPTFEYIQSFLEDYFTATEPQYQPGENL

[10] = biological target: Glycogen synthase kinase-3 beta (Homo sapiens) (UniProt P49841); experiment: Inhibition of GSK3B Lys2 labeling site in human A-375 cells at 0.05 uM by KiNativ Profiling analysis relative to control; format: cell-based
Chain of Glycogen synthase kinase-3 beta (Homo sapiens) (P49841 whole entry, looked up): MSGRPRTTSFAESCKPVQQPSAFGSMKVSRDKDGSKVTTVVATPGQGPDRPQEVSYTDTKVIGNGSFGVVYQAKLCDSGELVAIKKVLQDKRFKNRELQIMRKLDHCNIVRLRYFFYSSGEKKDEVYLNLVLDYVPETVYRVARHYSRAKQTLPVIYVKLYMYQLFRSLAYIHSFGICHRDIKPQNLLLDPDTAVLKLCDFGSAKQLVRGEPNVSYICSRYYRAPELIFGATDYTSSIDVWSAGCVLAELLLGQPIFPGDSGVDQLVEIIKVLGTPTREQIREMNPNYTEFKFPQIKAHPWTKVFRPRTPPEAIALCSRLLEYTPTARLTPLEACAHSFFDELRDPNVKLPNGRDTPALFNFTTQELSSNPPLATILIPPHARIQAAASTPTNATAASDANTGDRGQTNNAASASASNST

[11] = biological target: Serine/threonine-protein kinase 25 (Homo sapiens) (UniProt O00506); experiment: Inhibition of YSK1 (unknown origin) at 1 uM by Ambit Kinomescan binding assay relative to control; values are per cent of control
Chain of Serine/threonine-protein kinase 25 (Homo sapiens) (O00506 whole entry, looked up): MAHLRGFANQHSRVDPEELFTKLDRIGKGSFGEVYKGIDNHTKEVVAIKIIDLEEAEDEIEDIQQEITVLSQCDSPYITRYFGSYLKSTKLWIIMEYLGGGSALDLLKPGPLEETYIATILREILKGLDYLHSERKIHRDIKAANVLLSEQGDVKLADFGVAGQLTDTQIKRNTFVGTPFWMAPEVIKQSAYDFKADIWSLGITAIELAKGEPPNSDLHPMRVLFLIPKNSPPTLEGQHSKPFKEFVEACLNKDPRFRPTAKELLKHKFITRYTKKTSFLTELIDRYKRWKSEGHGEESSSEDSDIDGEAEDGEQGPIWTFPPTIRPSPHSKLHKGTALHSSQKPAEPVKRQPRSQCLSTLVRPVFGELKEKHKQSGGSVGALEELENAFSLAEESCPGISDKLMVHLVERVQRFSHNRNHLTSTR

[12] = system: Proto-oncogene tyrosine-protein kinase receptor Ret (Homo sapiens), P07949 [M918T]; experiment: Inhibition of RET M918T mutant (unknown origin) at 1 uM by Ambit Kinomescan binding assay relative to control; values are per cent of control

Chain of Calcium/calmodulin-dependent protein kinase type II subunit delta (Homo sapiens) (Q13557 whole entry, the tested form may be a part): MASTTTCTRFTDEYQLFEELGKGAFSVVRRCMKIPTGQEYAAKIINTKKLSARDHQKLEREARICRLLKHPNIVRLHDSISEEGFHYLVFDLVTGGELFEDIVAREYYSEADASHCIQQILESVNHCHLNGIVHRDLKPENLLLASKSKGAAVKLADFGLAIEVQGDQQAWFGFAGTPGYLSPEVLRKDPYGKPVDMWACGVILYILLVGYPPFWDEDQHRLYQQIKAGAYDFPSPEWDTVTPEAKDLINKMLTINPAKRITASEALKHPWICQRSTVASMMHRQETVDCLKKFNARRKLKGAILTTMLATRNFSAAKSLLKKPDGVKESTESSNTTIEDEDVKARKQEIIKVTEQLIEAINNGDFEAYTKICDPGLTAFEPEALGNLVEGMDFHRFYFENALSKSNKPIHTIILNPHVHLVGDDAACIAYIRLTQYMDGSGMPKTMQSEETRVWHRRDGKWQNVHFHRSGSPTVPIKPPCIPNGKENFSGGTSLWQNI

For `CNc1cc(Oc2cc(C(=O)Nc3cc(N4CCN(C)CC4)cc(C(F)(F)F)c3)ccc2C)ncn1`, the inhibition [1] was 0.7% and the inhibition [2] was -2.9%.

In the case of `CCN1CCN(Cc2ccc(NC(=O)c3ccc(C)c(Oc4ccnc5[nH]ccc45)c3)cc2C(F)(F)F)CC1`, the inhibition [3] is reported as -6.3%, the inhibition [4] is reported as 5.2% and the inhibition [5] is reported as 3.6%. For the same molecule, the inhibition [6] was -6.1%.

In the case of `CCN1CCN(Cc2ccc(NC(=O)c3ccc(C)c(/C=C/c4cnc5[nH]ccc5c4OC)c3)cc2C(F)(F)F)CC1`, the inhibition [7] is reported as 41%, the inhibition [8] is reported as -8.2% and the inhibition [9] is reported as 38.9%. The inhibition [10] was 29.8%, the percent of control [11] was 100% and the % of control [12] was 0.05%.

Source: ChEMBL document CHEMBL5696442, “Discovery of type II inhibitors of TGFβ-activated kinase 1 (TAK1) and mitogen-activated protein kinase kinase kinase kinase 2 (MAP4K2)” (J Med Chem, 2015)
